Laboratory results from ChEMBL document CHEMBL2163316, “Discovery of (S)-6-(3-cyclopentyl-2-(4-(trifluoromethyl)-1H-imidazol-1-yl)propanamido)nicotinic acid as a hepatoselective glucokinase activator clinical candidate for treating type 2 diabetes mellitus” (J Med Chem, 2012).
In brackets after ≈: the same amount, converted by molar mass.

Legend:
[1] = test system: Canis familiaris; assay: fAUC (0 to 24 hrs) in dog at 1 mg/kg, iv; assay type: ADME, organism-based, Canis lupus familiaris; parameters: dose 1 mg/kg, route intravenous; settings: in vivo
[2] = test system: Rattus norvegicus; assay: fCmax in rat at 1 mg/kg, iv; assay type: ADME, organism-based; parameters: dose 1 mg/kg, route intravenous; settings: in vivo
[3] = Kinetic solubility of the compound; assay type: physicochemical; settings: read-out: Kinetic_solubility
[4] = Volume of distribution at steady state in dog at 1 mg/kg, iv; assay type: ADME, organism-based, Canis lupus familiaris; parameters: dose 1 mg/kg, route intravenous; settings: in vivo, read-out: Vdss
Outline: (§1)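 Pharmacokinetic parameters are the geometric mean of n = 2 animals per group unless otherwise noted.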

[5] = Ratio of free drug uptake in brain to plasma of dog at 50 mg/kg, po administered for 4 days measured 4 hrs post last dosing; assay type: ADME, organism-based, Canis lupus familiaris; parameters: dose 50 mg/kg, route oral; settings: read-out: BPR
Outline: (§2)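 Oral repeat dosing: rats for 28 days, dogs for 4 days. Plasma, liver, pancreas and brain were sampled at 4 h postdose on the last day. Ratios use free drug concentrations, converted with unbound fractions from equilibrium dialysis (plasma at 50 μM, tissues at 1 μM). BLQ = below limit of quantification.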

[6] = test system: Rattus norvegicus; assay: fAUC (0 to 24 hrs) in rat at 5 mg/kg, po; assay type: ADME, organism-based; parameters: dose 5 mg/kg, route oral; settings: in vivo
[7] = Oral bioavailability in dog at 5 mg/kg; assay type: ADME, organism-based, Canis lupus familiaris; settings: in vivo
[8] = Ratio of free drug uptake in pancreas to plasma of dog at 50 mg/kg, po administered for 4 days measured 4 hrs post last dosing; assay type: ADME, organism-based, Canis lupus familiaris; parameters: dose 50 mg/kg, route oral; outline: as §2
[9] = test system: Rhesus monkey; assay: fCmax in monkey at 3 mg/kg, po; assay type: ADME, organism-based, Macaca mulatta; parameters: dose 3 mg/kg, route oral; settings: in vivo
[10] = Ratio of free drug uptake in liver to plasma of dog at 50 mg/kg, po administered for 4 days measured 4 hrs post last dosing; assay type: ADME, organism-based, Canis lupus familiaris; parameters: dose 50 mg/kg, route oral; outline: as §2
[11] = test system: Canis familiaris; assay: fAUC (0 to 24 hrs) in dog at 5 mg/kg, po; assay type: ADME, organism-based, Canis lupus familiaris; parameters: dose 5 mg/kg, route oral; settings: in vivo
[12] = Renal excretion in rat; assay type: ADME, organism-based, Kidney; settings: urine, read-out: Drug excretion
[13] = Ratio of free drug uptake in pancreas to plasma of Wistar rat at 100 mg/kg, po administered for 28 days measured 4 hrs post last dosing; assay type: ADME, organism-based; parameters: dose 100 mg/kg, route oral; outline: as §2
[14] = test system: Rhesus monkey; assay: fAUC (0 to 24 hrs) in monkey at 3 mg/kg, po; assay type: ADME, organism-based, Macaca mulatta; parameters: dose 3 mg/kg, route oral; settings: in vivo
[15] = Thermodynamic solubility of the compound at pH 6.5; assay type: physicochemical; settings: buffer, read-out: Therm_solubility
[16] = test system: Rattus norvegicus; assay: fCmax in rat at 5 mg/kg, po; assay type: ADME, organism-based; parameters: dose 5 mg/kg, route oral; settings: in vivo
[17] = Volume of distribution at steady state in monkey at 0.5 mg/kg, iv; assay type: ADME, organism-based, Macaca mulatta; parameters: dose 0.5 mg/kg, route intravenous; settings: rhesus monkey, in vivo, read-out: Vdss; outline: as §1
[18] = test system: Canis familiaris; assay: fCmax in dog at 1 mg/kg, iv; assay type: ADME, organism-based, Canis lupus familiaris; parameters: dose 1 mg/kg, route intravenous; settings: in vivo
[19] = Oral bioavailability in rat at 5 mg/kg; assay type: ADME, organism-based; settings: in vivo; outline: as §1
[20] = test system: Rattus norvegicus; assay: fAUC (0 to 24 hrs) in rat at 1 mg/kg, iv; assay type: ADME, organism-based; parameters: dose 1 mg/kg, route intravenous; settings: in vivo
[21] = Drug excretion in rat bile; assay type: ADME, tissue-based; settings: read-out: Drug excretion
[22] = test system: Rhesus monkey; assay: fAUC (0 to 24 hrs) in monkey at 0.5 mg/kg, iv; assay type: ADME, organism-based, Macaca mulatta; parameters: dose 0.5 mg/kg, route intravenous; settings: in vivo
[23] = Volume of distribution at steady state in rat at 1 mg/kg, iv; assay type: ADME, organism-based; parameters: dose 1 mg/kg, route intravenous; settings: in vivo, read-out: Vdss; outline: as §1
[24] = Ratio of free drug uptake in liver to plasma of Wistar rat at 100 mg/kg, po administered for 28 days measured 4 hrs post last dosing; assay type: ADME, organism-based; parameters: dose 100 mg/kg, route oral; outline: as §2
[25] = Fraction absorbed in portal vein cannulated rat at 5 mg/kg, po; settings: in vivo, read-out: Fabs
[26] = Oral bioavailability in monkey at 3 mg/kg; assay type: ADME, organism-based, Macaca mulatta; settings: rhesus monkey, in vivo; outline: as §1
[27] = Ratio of free drug uptake in brain to plasma of Wistar rat at 100 mg/kg, po administered for 28 days measured 4 hrs post last dosing; assay type: ADME, organism-based; parameters: dose 100 mg/kg, route oral; settings: BLD = below limit of detection; outline: as §2
[28] = test system: Canis familiaris; assay: fCmax in dog at 5 mg/kg, po; assay type: ADME, organism-based, Canis lupus familiaris; parameters: dose 5 mg/kg, route oral; settings: in vivo
[29] = test system: Rhesus monkey; assay: fCmax in monkey at 0.5 mg/kg, iv; assay type: ADME, organism-based, Macaca mulatta; parameters: dose 0.5 mg/kg, route intravenous; settings: in vivo

O=C(O)c1ccc(NC(=O)[C@H](CC2CCCC2)n2cnc(C(F)(F)F)c2)nc1 [PF-04991532]
fAUC [1]: 79.1 ng·h/mL | fCmax [2]: 176 ng/mL | solubility kinetic [3]: 524 µM (≈ 208 µg/mL) | Vd [4]: 1.6 L/kg | Kp uu at 4 h [5]: 0.009 | fAUC [6]: 30.3 ng·h/mL | bioavailability [7]: 18% | Kp uu at 4 h [8]: 0.25 | fCmax [9]: 13.6 ng/mL | Kp uu at 4 h [10]: 14.5 | fAUC [11]: 72.6 ng·h/mL | dose excreted [12]: 11% | Kp uu at 4 h [13]: 0.14 | fAUC [14]: 94.7 ng·h/mL | solubility thermodynamic [15]: 4200 µg/mL (≈ 10.6 mM) | fCmax [16]: 5.4 ng/mL | Vd [17]: 0.7 L/kg | fCmax [18]: 479 ng/mL | bioavailability [19]: 18% | fAUC [20]: 34.7 ng·h/mL | dose excreted [21]: 62% | fAUC [22]: 46.2 ng·h/mL | Vd [23]: 2 L/kg | Kp uu at 4 h [24]: 10.5 | Fa [25]: 53% | bioavailability [26]: 35% | BPR [27]: BLD | fCmax [28]: 23.3 ng/mL | fCmax [29]: 219 ng/mL
